Measured values collected from several papers.
Technique: competition with immobilised ligand
RPS6KA2 C-terminal kinase domain: Ribosomal protein S6 kinase alpha-2, C-terminal kinase domain (RPS6KA2, Homo sapiens, UniProt Q15349)
RPS6KA2 N-terminal kinase domain: Ribosomal protein S6 kinase alpha-2, N-terminal kinase domain (RPS6KA2, Homo sapiens, UniProt Q15349)

CN(CCCC(F)(F)F)c1nccc(-c2cnn3ncccc23)n1  remaining binding (RPS6KA2 C-terminal kinase domain; binding; 1 µM): 100%
FC(F)(F)Oc1cccc(-c2cnc3ccc(-c4ccncc4)nn23)c1  remaining binding (RPS6KA2 C-terminal kinase domain; binding; 5 µM): 82%
COc1ccnn2ncc(-c3ccnc(N(C)C)n3)c12  remaining binding (RPS6KA2 C-terminal kinase domain; binding; 1 µM): 100%
O=C(c1ccc(Nc2ncc(Cl)c(-c3ccc(Cl)s3)n2)cc1)N1CCC(N2CCCC2)CC1  remaining binding (RPS6KA2 C-terminal kinase domain; binding; 1 µM): 71%
Nc1ncc2c(n1)-c1c([nH]c3ccc(C#CC4CC4)cc13)CCCC2  remaining binding (RPS6KA2 C-terminal kinase domain; binding; 1 µM): 92%
Cc1cnc(Nc2ccc(C(=O)N3CCC(N4CCCC4)CC3)cc2)nc1-c1cc2ccccc2s1  remaining binding (RPS6KA2 N-terminal kinase domain; binding; 1 µM): 100%
Cc1c(NC(=O)c2cc(C(N)=O)nc3cc(F)ccc23)c(C(F)(F)F)nn1Cc1ccc(C#N)cc1  remaining binding (RPS6KA2 C-terminal kinase domain; cell-free assay; 1 µM): 86%
O=C(c1ccc(Nc2nccc(-c3cc4ccccc4s3)n2)cc1)N1CCC(N2CCCC2)CC1  remaining binding (RPS6KA2 N-terminal kinase domain; binding; 1 µM): 100%
N#CC1(c2ccccn2)CCN(Cc2cc(C(=O)N3CCCC3)c(=O)n3ccccc23)CC1  remaining binding (RPS6KA2 N-terminal kinase domain; cell-free assay; 1 µM): 88%
O=C(NCCCN1CCOCC1)c1ccc(Nc2ncc(Cl)c(-c3ccc(Cl)s3)n2)cc1  remaining binding (RPS6KA2 C-terminal kinase domain; binding; 1 µM): 63%
Cc1cnn2ncc(-c3ccnc(N(C)C)n3)c2c1  remaining binding (RPS6KA2 C-terminal kinase domain; binding; 1 µM): 100%
CNC(=O)[C@@H]1CC[C@@H](n2c(-c3ccc4cnccc4c3)nc3ccc(C(=O)NCc4cccc(C(N)=O)c4)cc32)C1  remaining binding (RPS6KA2 C-terminal kinase domain; binding; 1 µM): 91%
O=C(NCCCN1CCOCC1)c1ccc(Nc2nccc(-c3cc4ccccc4s3)n2)cc1  remaining binding (RPS6KA2 C-terminal kinase domain; binding; 1 µM): 16%
COc1cc(C(=O)N2CCC(N3CCN(C)CC3)CC2)ccc1Nc1ncc2c(n1)N(C)c1ccccc1C(=O)N2C  remaining binding (RPS6KA2 C-terminal kinase domain; binding; 10 µM): 7.5%
COc1cnc(Nc2cccc(S(N)(=O)=O)c2)nc1N1CCN(c2ccccc2)C(=O)C1  remaining binding (RPS6KA2 C-terminal kinase domain; binding; 1 µM): 100%
CCN1CCN(Cc2ccc(C(=O)Nc3ccc(C)c(Oc4ccc5c(c4)CC(=O)N5)c3)cc2C(F)(F)F)CC1  remaining binding (RPS6KA2 C-terminal kinase domain; binding; 1 µM): 91%
CC1CCCN1c1nccc(-c2cnn3ncccc23)n1 (stereo not shown)  remaining binding (RPS6KA2 N-terminal kinase domain; binding; 1 µM): 100%
CC(C)CC(=O)N1CCc2nc(-c3ccc(Br)cc3)nc(N(C)Cc3ccccc3)c2C1  remaining binding (RPS6KA2 C-terminal kinase domain; cell-free assay; 0.1 µM): 100%
C=CC(=O)N1CCC(C(=O)NCC(=O)N2CCN(c3nc(-c4cnc(N)nc4C(F)F)nc(N4CCOCC4)n3)CC2)CC1  remaining binding (RPS6KA2 C-terminal kinase domain; binding; 1 µM): 93%
O=S(=O)(NC1CCC(c2cc(F)ccc2F)(S(=O)(=O)c2ccc(Cl)cc2)CC1)C(F)(F)F (stereo not shown)  remaining binding (RPS6KA2 C-terminal kinase domain; cell-free assay; 1 µM): 95%
CN(C)c1nccc(-c2cnc3ncccn23)n1  remaining binding (RPS6KA2 C-terminal kinase domain; binding; 1 µM): 91%
CCS(=O)(=O)c1cc2cc(C[C@](O)(CC(C)(C)c3ccc(F)cc3C(N)=O)C(F)(F)F)[nH]c2cn1  remaining binding (RPS6KA2 C-terminal kinase domain; cell-free assay; 1 µM): 81%
O=C(c1ccc(Nc2ncc(Cl)c(-c3cc4ccccc4s3)n2)cc1)N1CCC(N2CCCC2)CC1  remaining binding (RPS6KA2 N-terminal kinase domain; binding; 1 µM): 100%
CN1CCN(c2cnc3c(C4CCN(C(=O)c5ccc(OC(F)(F)F)cc5N)CC4)ncnc3c2)CC1  remaining binding (RPS6KA2 C-terminal kinase domain; cell-free assay; 1 µM): 100%
c1cncc(-c2cccc(Nc3nccc(NC4CCCCC4)n3)c2)c1  remaining binding (RPS6KA2 C-terminal kinase domain; binding; 10 µM): 100%
N[C@@H]1CCN(c2nccc(-c3cnn4ncccc34)n2)C1  remaining binding (RPS6KA2 N-terminal kinase domain; binding; 1 µM): 100%
CS(=O)(=O)N1CCCC(NC(=O)[C@H](CCC2CCCCC2)NC(=O)c2ccc(CNC(=O)c3cnc4ccccn34)cc2)C1 (stereo partly shown)  remaining binding (RPS6KA2 C-terminal kinase domain; cell-free assay; 0.1 µM): 94%
C[C@@H](c1ccc(-n2cnc3c(N)ncnc32)cc1)N1CCc2nn(C)c(Cc3ccccc3)c2C1=O  remaining binding (RPS6KA2 C-terminal kinase domain; binding; 0.1 µM): 78%
c1cnn2ncc(-c3ccnc(N4CCC45COC5)n3)c2c1  remaining binding (RPS6KA2 C-terminal kinase domain; binding; 1 µM): 85%
O=C(NCC1CCOCC1)c1n[nH]cc1NC(=O)c1c(F)cccc1F  remaining binding (RPS6KA2 C-terminal kinase domain; binding; 1 µM): 100%
COc1cnc(Nc2cccc(S(N)(=O)=O)c2)nc1N1CCN(c2ccccc2)CC1  remaining binding (RPS6KA2 N-terminal kinase domain; binding; 1 µM): 93%
O=C(Nc1c[nH]nc1C(=O)NC1CCNCC1)c1cc(F)cc(F)c1  remaining binding (RPS6KA2 N-terminal kinase domain; binding; 1 µM): 100%
O=C(Nc1cccnn1)N1CCC(=Cc2cccc(Oc3ccc(C(F)(F)F)cn3)c2)CC1  remaining binding (RPS6KA2 C-terminal kinase domain; cell-free assay; 1 µM): 100%
COc1ncc2cc3ccccc3nc2c1C#N  remaining binding (RPS6KA2 C-terminal kinase domain; cell-free assay; 5 µM): 94%
